Data from ChEMBL document CHEMBL3351900, “Conjugation of a nonspecific antiviral sapogenin with a specific HIV fusion inhibitor: a promising strategy for discovering new antiviral therapeutics” (J Med Chem, 2014).
Square brackets hold non-standard residues; d marks the D form. Peptide text beside a SMILES is read from it. * marks the point of attachment. X9 = C=CCOC(=O)[C@]12CC[C@@H](C)[C@H](C)[C@H]1C1=CC[C@@H]3[C@@]4(C)CC[C@H](OC(=O)CCc5cn(CC(=O)*)nn5)C(C)(C)[C@@H]4CC[C@@]3(C)[C@]1(C)CC2; X8 = C[C@H]1[C@H](C)CC[C@]2(C(=O)O)CC[C@]3(C)C(=CC[C@@H]4[C@@]5(C)CC[C@H](OC(=O)CCc6cn(CC(=O)*)nn6)C(C)(C)[C@@H]5CC[C@]43C)[C@H]12; βAla = NCCC(=O)O

How the values were obtained:
[1] = test system: Human immunodeficiency virus 1; test: Antiviral activity against HIV1 3B infected in human MT2 cells assessed as inhibition of viral p24 antigen production by ELISA; type: functional, organism-based; conditions: Human immunodeficiency virus 1, 3B
In short: (§1)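 MT-2 cells (1 × 10⁴) infected with 100 TCID₅₀ virus with or without peptides at graded concentrations. Culture supernatants collected on day 4 postinfection; p24 antigen quantified by ELISA. Percent inhibition and EC₅₀ calculated; tested in triplicate, mean ± standard deviation.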

[2] = Cytotoxicity against human MT2 cells after 4 days by XTT assay; type: cell-based
In short: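 MT-2 cells (5 × 10⁵/mL) mixed with equal volumes of graded conjugate concentrations and held at 37 °C for 4 days. XTT (1 mg/mL) with 0.02 μM phenazine methosulfate added for 4 h, then A450 read. CC50 calculated from the dose–response.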

[3] = test system: Human immunodeficiency virus 1; test: Antiviral activity against HIV1 BaL infected in human […] cells assessed as inhibition of viral replication; type: functional, organism-based; conditions: Human immunodeficiency virus 1, BaL; in short: as §1
[4] = Selectivity index, ratio of CC50 for human MT2 cells to EC50 for HIV1 3B infected in human MT2 cells; type: toxicity, cell-based; conditions: read-out: Ratio CC50/EC50
[5] = test system: Human immunodeficiency virus 1; test: Antiviral activity against T20-sensitive HIV1 NL4-3 harboring gp41 D36G mutant infected in human MT2 cells; type: functional, organism-based; in short: as §1
[6] = test system: Human immunodeficiency virus 1; test: Antiviral activity against T20-resistant HIV1 NL4-3 harboring gp41 D36G/V38A mutant infected in human MT2 cells; type: functional, organism-based; in short: as §1
[7] = test system: Human immunodeficiency virus 1; test: Antiviral activity against T20-resistant HIV1 NL4-3 harboring gp41 D36G/V38A/N42D mutant infected in human MT2 cells; type: functional, organism-based; in short: as §1
[8] = test system: Human immunodeficiency virus 1; test: Antiviral activity against T20-resistant HIV1 NL4-3 harboring gp41 D36G/N42T/N43K mutant infected in human MT2 cells; type: functional, organism-based; in short: as §1
[9] = test system: Human immunodeficiency virus 1; test: Antiviral activity against T20-resistant HIV1 NL4-3 harboring gp41 D36G/V38E/N42S mutant infected in human MT2 cells; type: functional, organism-based; in short: as §1
[10] = test system: Human immunodeficiency virus 1; test: Antiviral activity against T20-resistant HIV1 NL4-3 harboring gp41 D36G/V38A/N42T mutant infected in human MT2 cells; type: functional, organism-based; in short: as §1
[11] = test system: Human immunodeficiency virus 1; test: Ratio of EC50 for T20-resistant HIV1 NL4-3 harboring gp41 D36G/V38A mutant infected in human MT2 cells to EC50 for T20-sensitive HIV1 NL4-3 harboring gp41 D36G mutant infected in human MT2 cells; type: functional
In short: (§2)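 MT-2 cells (1 × 10⁴) infected with 100 TCID₅₀ of HIV-1 NL4-3 gp41 mutant virus with or without peptide at graded concentrations. Culture supernatants collected on day 4 postinfection and p24 antigen measured by ELISA. Percent inhibition and EC₅₀ calculated, triplicate, mean ± standard deviation. Fold change = EC₅₀ against each mutant divided by EC₅₀ against the D36G strain.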

[12] = test system: Human immunodeficiency virus 1; test: Ratio of EC50 for T20-resistant HIV1 NL4-3 harboring gp41 D36G/V38A/N42D mutant infected in human MT2 cells to EC50 for T20-sensitive HIV1 NL4-3 harboring gp41 D36G mutant infected in human MT2 cells; type: functional; in short: as §2
[13] = test system: Human immunodeficiency virus 1; test: Ratio of EC50 for T20-resistant HIV1 NL4-3 harboring gp41 D36G/N42T/N43K mutant infected in human MT2 cells to EC50 for T20-sensitive HIV1 NL4-3 harboring gp41 D36G mutant infected in human MT2 cells; type: functional; in short: as §2
[14] = test system: Human immunodeficiency virus 1; test: Ratio of EC50 for T20-resistant HIV1 NL4-3 harboring gp41 D36G/V38E/N42S mutant infected in human MT2 cells to EC50 for T20-sensitive HIV1 NL4-3 harboring gp41 D36G mutant infected in human MT2 cells; type: functional; in short: as §2
[15] = test system: Human immunodeficiency virus 1; test: Ratio of EC50 for T20-resistant HIV1 NL4-3 harboring gp41 D36G/V38A/N42T mutant infected in human MT2 cells to EC50 for T20-sensitive HIV1 NL4-3 harboring gp41 D36G mutant infected in human MT2 cells; type: functional; in short: as §2
Rattus norvegicus [16] = test: AUC (0 to t) in rat at 4 mg/kg, iv administered as single dose; type: ADME, organism-based, Plasma; parameters: dose 4 mg/kg, route intravenous; conditions: in vivo
In short: (§3)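 Rats given one intravenous dose of 4 mg/kg. Peptide measured in plasma over time. Parameters (AUC(0−t), MRT(0−t), t1/2, Vd, Cmax) derived by model-independent analysis.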

Rattus norvegicus [17] = test: Half life in rat at 4 mg/kg, iv at 4 mg/kg, iv administered as single dose; type: ADME, organism-based; conditions: in vivo; in short: as §3
[18] = Volume of distribution in rat at 4 mg/kg, iv administered as single dose; type: ADME, organism-based; parameters: dose 4 mg/kg, route intravenous; conditions: in vivo; in short: as §3
Rattus norvegicus [19] = test: Cmax in rat at 4 mg/kg, iv administered as single dose; type: ADME, organism-based; parameters: dose 4 mg/kg, route intravenous; conditions: in vivo; in short: as §3
[20] = Half life in rat liver homogenate at 8 ug/ml; type: ADME, tissue-based
[21] = Half life of the compound at 8 ug/ml by proteinase K digestion assay; type: ADME
[22] = Half life in rat kidney homogenate at 8 ug/ml; type: ADME, tissue-based
[23] = target: GP41 (Human immunodeficiency virus 1) (UniProt Q76270); test: Ratio of EC50 for HIV1 gp41-induced cell-cell fusion between viral envelope expressing human HL2/3 cells to CD4/CCR5 receptor expressing TZM-bl cells with wash out to EC50 for HIV1 gp41-induced cell-cell fusion between viral envelope expressing human HL2/3 cells to CD4/CCR5 receptor expressing TZM-bl cells; type: cell-based
In short: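 Peptides preincubated with TZM-bl cells at 37 °C for 1 h, with or without washing away unbound peptide. EC50 compared between washed and unwashed cells, giving the n-fold change. Triplicates, mean ± SD.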

Compound: CC[C@H](C)[C@H](NC(=O)[C@H](CC(C)C)NC(=O)[C@H](CO)NC(=O)[C@H](Cc1cnc[nH]1)NC(=O)[C@@H](NC(=O)[C@H](CC(C)C)NC(=O)[C@H](CO)NC(=O)[C@@H](NC(=O)[C@H](Cc1ccc(O)cc1)NC(=O)[C@H](CC(N)=O)NC(=O)[C@H](CC(N)=O)NC(=O)CCNC(=O)Cn1cc(CCC(=O)O[C@H]2CC[C@]3(C)[C@H]4CC=C5[C@@H]6[C@@H](C)[C@H](C)CC[C@]6(C(=O)O)CC[C@@]5(C)[C@]4(C)CC[C@H]3C2(C)C)nn1)[C@@H](C)O)[C@@H](C)CC)C(=O)N[C@@H](CCC(=O)O)C(=O)N[C@@H](CCC(=O)O)C(=O)N[C@@H](CO)C(=O)N[C@@H](CCC(N)=O)C(=O)N[C@@H](CC(N)=O)C(=O)N[C@@H](CCC(N)=O)C(=O)N[C@@H](CCC(N)=O)C(=O)N[C@@H](CCC(=O)O)C(=O)N[C@@H](CCCCN)C(=O)N[C@@H](CC(N)=O)C(=O)N[C@@H](CCC(=O)O)C(=O)N[C@@H](CCC(N)=O)C(=O)N[C@@H](CCC(=O)O)C(=O)N[C@@H](CC(C)C)C(=O)N[C@@H](CC(C)C)C(N)=O ({X8-βAla}-NNYTSLIHSLIEESQNQQEKNEQELL-NH2)
- EC50 [1]: 0.387 µM
- CC50 at 96 h [2]: > 25 µM
- EC50 [3]: 0.113 µM
- selectivity ratio [4]: > 64

Compound: enfuvirtide
- EC50 [5]: 0.0406 µM
- EC50 [6]: > 2 µM
- EC50 [7]: > 2 µM
- EC50 [8]: > 2 µM
- EC50 [9]: > 2 µM
- EC50 [10]: > 2 µM
- Ratio EC50 [11]: >50
- Ratio EC50 [12]: >50
- Ratio EC50 [13]: >50
- Ratio EC50 [14]: >50
- Ratio EC50 [15]: >50
- AUCt (Rattus norvegicus [16]): 26900 ng·h/mL
- t1/2 (Rattus norvegicus [17]): 131 min
- Vd [18]: 0.44 L/kg
- Cmax (Rattus norvegicus [19]): 25500 ng/mL
- half-life at 8 ug/ml [20]: 31 min
- half-life at 8 ug/ml [21]: 19.4 min
- half-life at 8 ug/ml [22]: 16.9 min
- EC50 [1]: 0.0109 µM
- CC50 at 96 h [2]: > 25 µM
- EC50 [3]: 0.00288 µM
- selectivity ratio [4]: > 2290
- Ratio EC50 [23]: 39

Compound: C=CCOC(=O)[C@]12CC[C@@H](C)[C@H](C)[C@H]1C1=CC[C@@H]3[C@@]4(C)CC[C@H](OC(=O)CCc5cn(CC(=O)NCCCC[C@H](NC(=O)CCNC(=O)[C@H](CC(C)C)NC(=O)[C@H](CC(C)C)NC(=O)[C@H](CCC(=O)O)NC(=O)[C@H](CCC(N)=O)NC(=O)[C@H](CCC(=O)O)NC(=O)[C@H](CC(N)=O)NC(=O)[C@H](CCCCN)NC(=O)[C@H](CCC(=O)O)NC(=O)[C@H](CCC(N)=O)NC(=O)[C@H](CCC(N)=O)NC(=O)[C@H](CC(N)=O)NC(=O)[C@H](CCC(N)=O)NC(=O)[C@H](CO)NC(=O)[C@H](CCC(=O)O)NC(=O)[C@H](CCC(=O)O)NC(=O)[C@@H](NC(=O)[C@H](CC(C)C)NC(=O)[C@H](CO)NC(=O)[C@H](Cc6cnc[nH]6)NC(=O)[C@@H](NC(=O)[C@H](CC(C)C)NC(=O)[C@H](CO)NC(=O)[C@@H](NC(=O)[C@H](Cc6ccc(O)cc6)NC(=O)[C@H](CC(N)=O)NC(=O)[C@H](CC(N)=O)NC(C)=O)[C@@H](C)O)[C@@H](C)CC)[C@@H](C)CC)C(N)=O)nn5)C(C)(C)[C@@H]4CC[C@@]3(C)[C@]1(C)CC2 (Ac-NNYTSLIHSLIEESQNQQEKNEQELL[βAla]K(X9)-NH2)
- EC50 [1]: 0.00218 µM
- CC50 at 96 h [2]: 7.92 µM
- EC50 [3]: 0.00251 µM
- selectivity ratio [4]: 3630
